Screens: PubChem, Broad Institute
A selection: hits, their analogues and other compounds. The true share with any hit is near 2.2%.
C2C12 statin = suppressors of statin myotoxicity in C2C12 myotubes, primary screen, cell-based, single point, plate reader. C2C12 myotubes + simvastatin, ATP luminescence, 48 h; scaled: DMSO 0, geranylgeraniol control 100. rescue of ATP level, % at 7.49 µM. 330,000 compounds, 0.78% hits. AID 602340, 2012;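 active = mean ATP rescue above about 67%, or every replicate alone reaching that limit, limit read from the data, passing the limit was not always enough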;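 also: myotubes were challenged with 10 µM simvastatin during compound exposure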
DENV2 CPE = inhibitors of DENV2 cytopathic effect, primary screen, cell-based, plate reader, single concentration; DENV2-infected cells, cytopathic effect rescue; CPE inhibition, % at 9.99 µM; 350,000 compounds, 1.7% hits; in the data active = CPE inhibition above about 20%, passing the limit was not always enough; tested in BHK-21 cells;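 also: 0% = median of neutral control wells and 100% = median of positive control wells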
E-sel inducer = E-selectin induction in HUVECs, primary screen, imaging, HUVEC, immunofluorescence imaging, single point; P16581; normalized: neutral wells 0, TNF-alpha wells 100; activation, % at 7.58 µM; 260,000 compounds, 0.37% hits; AID 686992, 2013;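 active = mean E-selectin-positive cell signal at least 10% of the positive control, reached in at least 60% of replicates, without over 20% cell loss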
Target sequence (P16581 whole entry, looked up): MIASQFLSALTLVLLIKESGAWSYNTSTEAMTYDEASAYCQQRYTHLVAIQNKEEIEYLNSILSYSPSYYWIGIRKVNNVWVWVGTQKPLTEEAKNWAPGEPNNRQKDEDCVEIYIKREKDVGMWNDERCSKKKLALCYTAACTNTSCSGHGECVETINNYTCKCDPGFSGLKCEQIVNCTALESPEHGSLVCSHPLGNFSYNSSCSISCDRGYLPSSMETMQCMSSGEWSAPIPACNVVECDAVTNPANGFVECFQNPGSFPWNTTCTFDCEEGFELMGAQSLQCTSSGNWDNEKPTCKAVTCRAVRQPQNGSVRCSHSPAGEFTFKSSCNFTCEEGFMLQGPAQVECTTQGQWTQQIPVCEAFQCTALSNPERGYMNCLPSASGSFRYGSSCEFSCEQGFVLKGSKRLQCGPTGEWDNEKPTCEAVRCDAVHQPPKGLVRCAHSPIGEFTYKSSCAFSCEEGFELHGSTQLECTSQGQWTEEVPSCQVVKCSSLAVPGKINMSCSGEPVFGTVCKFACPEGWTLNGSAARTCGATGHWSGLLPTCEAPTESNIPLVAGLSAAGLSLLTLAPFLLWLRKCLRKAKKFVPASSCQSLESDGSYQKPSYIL
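Assay system: HUVEC primary endothelial cells. Input: 3,000 HUVEC seeded per well. Doses: one compound dose added by pin transfer. Read-out basis: % PE-positive cells. Benchmarks: TNF-alpha high, DMSO low. Detection: immunofluorescence imaging. Buffer or medium: EGM-2, gelatin.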
Starred values were filed as active, the others as inactive.

Results for CC(C)NC(=O)N1[C@H](CO)[C@H](c2ccc(-c3ccc(F)cc3)cc2)[C@@H]1C#N ?
C2C12 statin: -27.2; DENV2 CPE: 35.2*; E-sel inducer: 0.1

Results for CO[C@@H]1CN(C)C(=O)c2ccc(NC(=O)NC(C)C)cc2OC[C@@H](C)N(CCC(F)(F)F)C[C@@H]1C ?
C2C12 statin: 10.4; DENV2 CPE: 32.8*; E-sel inducer: -0.1

How did CC1(C)CC(=O)C(C=NCCN2CCN(C(=S)Nc3ccc(F)cc3)CC2)=C(O)C1 do in these assays?
C2C12 statin: 65.1*

How did Cc1ccc(S(=O)(=O)N(C)C[C@H]2OCCCC[C@@H](C)Oc3ccc(NS(C)(=O)=O)cc3C(=O)N([C@H](C)CO)C[C@H]2C)cc1 do in these assays?
DENV2 CPE: 1.9; E-sel inducer: -0.1

What do the screens show for `O=C1c2ccccc2C(=O)N1CCc1nc2ccccc2c(=O)n1CCCn1ccnc1`?
C2C12 statin: 95.1*

Results for CC(=O)N1[C@@H]2Cn3c(cccc3=O)[C@H]1[C@@H](C(=O)NCC1CCCCC1)[C@@H]2CO ?
C2C12 statin: 16.3; DENV2 CPE: -5.7; E-sel inducer: -0.3

Results for O=C(CSc1nnc(-c2ccncc2)o1)Nc1cccc(F)c1 ?
C2C12 statin: -1.3; DENV2 CPE: 13.3

Results for COc1ccc2c3c([nH]c2c1)[C@@H](CO)N(C(=O)c1cccnc1)CC31CN(C(=O)Nc2cccc(F)c2)C1 ?
DENV2 CPE: -0.6; E-sel inducer: -0.3

Results for O=S(=O)(c1ccccc1F)N1CCCCN2[C@H](CO)[C@@H](c3ccc(-c4ccccc4)cc3)[C@@H]2C1 ?
DENV2 CPE: -7.8

What do the screens show for `CCOC(=O)N1CCN(S(=O)(=O)c2ccc3[nH]cc(C(=O)O)c(=O)c3c2)CC1`?
C2C12 statin: 96.6*

What do the screens show for `C[C@@H]1CN([C@@H](C)CO)C(=O)c2cccc(NC(=O)c3nc4ccccc4s3)c2O[C@H]1CN(C)Cc1ccc(C(=O)Nc2ccccc2N)cc1`?
C2C12 statin: 100.6*; DENV2 CPE: -2.9; E-sel inducer: 0.8

Results for O=c1cc(-c2cccc(F)c2)[nH]c2ccccc12 ?
C2C12 statin: -46.8; DENV2 CPE: 36.0*; E-sel inducer: 1.5

How did Cc1cccn2c(=O)c3cc(C#N)c(=N)n(CCCN4CCOCC4)c3nc12 do in these assays?
C2C12 statin: 4.7

What do the screens show for `COc1ccc(C(=O)N/C(=C/c2cccc3ccccc23)C(=O)NCCc2c[nH]c3ccccc23)cc1OC`?
C2C12 statin: 12.2; DENV2 CPE: -15.7

Results for O=C(O)c1ccc(N2C(=O)/C(=C/C=C/c3ccccc3)SC2=S)cc1 ?
DENV2 CPE: 0.4

How did Cn1cccc1CN1CCC[C@]2(N[C@H](c3ccccc3)[C@@H]3C(=O)N(Cc4ccccc4)C(=O)[C@@H]32)C1=O do in these assays?
C2C12 statin: -3.7; DENV2 CPE: 40.7*; E-sel inducer: 0.2

How did COc1ccc(C#Cc2cnc3c(c2)C(=O)N([C@H](C)CO)C[C@H](C)[C@H](CN(C)Cc2ccccc2)O3)cc1OC do in these assays?
C2C12 statin: inconclusive; DENV2 CPE: 2.1; E-sel inducer: inconclusive

What do the screens show for `Cc1ccccc1-c1cnc2c(c1)C(=O)N([C@@H](C)CO)C[C@@H](C)[C@@H](CN(C)C(=O)c1cccnc1)O2`?
C2C12 statin: -10.5; DENV2 CPE: -8.1; E-sel inducer: -0.2

Results for COc1ccc2c3c(n(C)c2c1)[C@@H](CO)N(C(=O)C1CCCC1)CC31CCN(C(=O)Nc2cccc(F)c2)CC1 ?
DENV2 CPE: -7.3; E-sel inducer: 0.5

Results for C[C@@H]1CN([C@H](C)CO)C(=O)CCCn2nncc2CO[C@@H]1CN(C)C(=O)Nc1ccc(C(F)(F)F)cc1 ?
C2C12 statin: -20.6; DENV2 CPE: 1.7; E-sel inducer: 0.2

Results for COCC(=O)N1[C@@H]2CN(C(=O)Nc3cc(F)ccc3F)c3ccccc3[C@@H]2[C@@H]1CO ?
C2C12 statin: -1.3; DENV2 CPE: -1.0; E-sel inducer: -0.1

Results for C[C@H]1CN([C@@H](C)CO)C(=O)Cc2cc(NC(=O)Cn3cnnn3)ccc2O[C@H]1CN(C)C(=O)Nc1ccccc1 ?
C2C12 statin: 35.1; DENV2 CPE: -9.8; E-sel inducer: 0.0

What do the screens show for `N#Cc1ccc(-c2ccc([C@@H]3[C@@H](CO)N4CCCCN(S(=O)(=O)c5ccccc5)C[C@H]34)cc2)cc1`?
DENV2 CPE: 9.7; E-sel inducer: -0.1

What do the screens show for `Cc1noc(C)c1NC(=O)N(C)C[C@H]1Oc2c(NS(C)(=O)=O)cccc2C(=O)N([C@@H](C)CO)C[C@H]1C`?
DENV2 CPE: -2.6; E-sel inducer: -0.2

What do the screens show for `Fc1ccccc1-c1csc(-c2cccnc2)n1`?
C2C12 statin: -9.7; DENV2 CPE: 5.2; E-sel inducer: 1.0

What do the screens show for `CC(C)C(=O)Nc1ccc2c(c1)C(=O)N(C)[C@@H]1CC[C@H](CC(=O)NCc3ccc(F)cc3)O[C@@H]1CO2`?
C2C12 statin: 1.4; DENV2 CPE: 19.3; E-sel inducer: 0.1

Results for C[C@@H]1CN([C@H](C)CO)C(=O)c2cc(NC(=O)Cc3ccccc3)ccc2O[C@@H]1CN(C)Cc1ccc(Oc2ccccc2)cc1 ?
C2C12 statin: -3.7; DENV2 CPE: 10.3; E-sel inducer: 0.0

How did CN1C[C@@H]2[C@H](c3ccccc31)[C@@H](CO)N2Cc1ccccc1 do in these assays?
C2C12 statin: 29.8; DENV2 CPE: 44.2*; E-sel inducer: 0.0

How did C[C@@H]1CN([C@H](C)CO)C(=O)Cc2cc(NC(=O)CCC(F)(F)F)ccc2O[C@@H]1CN(C)CC1CC1 do in these assays?
C2C12 statin: 1.0; DENV2 CPE: -3.7; E-sel inducer: 0.0

What do the screens show for `C[C@H]1CN([C@@H](C)CO)C(=O)c2cc(NS(=O)(=O)c3ccccc3)ccc2O[C@H]1CN(C)Cc1ccc(Oc2ccccc2)cc1`?
C2C12 statin: -1.6; DENV2 CPE: 34.7*; E-sel inducer: 0.0

How did C[C@@H]1CCCCO[C@@H](CN(C)C(=O)Cc2ccccc2)[C@@H](C)CN([C@H](C)CO)C(=O)c2cc(NS(=O)(=O)c3cn(C)cn3)ccc2O1 do in these assays?
C2C12 statin: -3.5; DENV2 CPE: -1.4; E-sel inducer: 0.1

What do the screens show for `C[C@@H]1CN([C@@H](C)CO)C(=O)c2cc(NC(=O)NC3CCCCC3)ccc2O[C@@H](C)CCCCO[C@H]1CN(C)C(=O)c1ccccc1`?
C2C12 statin: 85.1*; DENV2 CPE: 4.7; E-sel inducer: -0.3

How did O=C(NC[C@@H]1CC[C@@H]2[C@@H](CN2Cc2ccc(Oc3ccccc3)cc2)O1)C1CCOCC1 do in these assays?
DENV2 CPE: -5.0

How did O=C(COC(=O)c1ccccc1O)Nc1ncc(Cl)cc1Cl do in these assays?
C2C12 statin: 19.0; DENV2 CPE: 3.1; E-sel inducer: 4.2

Results for C[C@@H]1CN([C@@H](C)CO)C(=O)c2cc(NS(C)(=O)=O)ccc2O[C@H]1CN(C)C(=O)Nc1ccccc1 ?
C2C12 statin: 12.7; DENV2 CPE: 0.7; E-sel inducer: -15.0

What do the screens show for `CCC(=O)N1C[C@H](C)[C@@H](OC)CN(C)C(=O)c2cc(NC(=O)NC3CCCC3)ccc2OC[C@H]1C`?
DENV2 CPE: 43.1*; E-sel inducer: 0.6

Results for COc1cccc(S(=O)(=O)N2C[C@@H](O)COC[C@@H]3O[C@@H](CC(=O)N4CCCCC4)CC[C@H]32)c1 ?
C2C12 statin: -6.4; DENV2 CPE: 29.1*; E-sel inducer: 0.0

How did CC(C)NC(=O)Nc1ccc2c(c1)CC(=O)N([C@H](C)CO)C[C@H](C)[C@@H](CN(C)Cc1ccc(C(=O)Nc3ccccc3N)cc1)O2 do in these assays?
C2C12 statin: 7.3; DENV2 CPE: 12.7; E-sel inducer: 0.1

Results for COc1c2c(nc3occc13)C(CC=C(C)C)(OC)C(O)CC2 (centres undefined) ?
C2C12 statin: 77.8*
